Columns and labels:
MS2 coat protein [1] = experiment: apparent Kd, MS2 coat protein; higher = weaker binding; RNA-MaP array; theophylline 2 mM where present
How it was run: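 Designs were transcribed by stalled E. coli RNA polymerase on Illumina sequencing-chip clusters. They were titrated with SNAP-549-labelled MS2 coat protein from 0.7 or 1.5 nM, doubling to 3 µM, without and then with constant ligand. Buffer: 100 mM Tris-HCl pH 7.5, 80 mM KCl, 4 mM MgCl2, BSA, DTT, yeast tRNA, Tween-20. Green signal was normalised to red-channel RNA signal and control-cluster median Fmax. Apparent Kd is the median of filtered per-cluster binding-curve fits.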

MS2 coat protein [2] = experiment: apparent Kd, MS2 coat protein; higher = weaker binding; RNA-MaP array
How it was run: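 Apparent Kd was taken as the median of binding curves fitted cluster by cluster. The designed RNAs were made by transcription of sequenced DNA templates on an Illumina sequencing chip and exposed to fluorescently labeled MS2 coat protein (1.5 nM to 3 μM) at room temperature, with or without input ligand, for 0.8–1.5 h at the lowest and 10–20 min at the highest concentrations. Any design measured on fewer than 10 clusters was left out.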

[3] = designed as: OFF switch for theophylline, no ligand
[4] = ligand present: theophylline, designed as: OFF switch for theophylline
[5] = designed as: ON switch for flavin mononucleotide, no ligand
[6] = ligand present: flavin mononucleotide, designed as: ON switch for flavin mononucleotide
[7] = designed as: OFF switch for flavin mononucleotide, no ligand
[8] = ligand present: flavin mononucleotide, designed as: OFF switch for flavin mononucleotide

| Sequence | apparent Kd (MS2 coat protein [2]; [5]) | apparent Kd (MS2 coat protein [2]; [6]) | apparent Kd (MS2 coat protein [2]; [7]) | apparent Kd (MS2 coat protein [2]; [8]) | also measured |
| --- | --- | --- | --- | --- | --- |
| AAAACACAUGAGGAUCACCCAUGUCGUGAUACCAGUCAACAUGAGGACCCUUGGCAGCAUAAAAUGGGUAACAUGAGGAUCACCC |  |  |  |  | apparent Kd (MS2 coat protein [1]; [3]): 85.1 nM; apparent Kd (MS2 coat protein [1]; [4]): 133 nM |
| AAAAUAAAUAAAACGCGUAACAUGAAGGAUACCAGCCAGAAAACUGGCCCUUGGCAGCCUCUACAUGAGGAUCACCCAUGUCGCG |  |  |  |  | apparent Kd (MS2 coat protein [1]; designed as: ON switch for theophylline, no ligand): 331 nM; apparent Kd (MS2 coat protein [1]; ligand present: theophylline, designed as: ON switch for theophylline): 29.6 nM |
| AAACAUGACAUGGAUACCAGACACAUGAGGAUCACCCAUGUUGAGGAUCACCCAUGUCCCGUCCCUUGGCAGCCAGCAUGAGGAU |  |  |  |  | apparent Kd (MS2 coat protein [1]; [3]): 9.49 nM; apparent Kd (MS2 coat protein [1]; [4]): 10.2 nM |
| GGGCGUGGAGUAGGAUAUCCUGUAUACAUGAGGAUCACCCAUGUACAUAUCUAGUAUUACCGUUUGGAGAAGGACUGUUGGGCU | 11.5 nM | 9.71 nM |  |  |  |
| GGUCCCGUAGGAUAUUGCUCAUUGUACAUGAGGAUCACCCAUGUGACUACACUGCACUGGCAAGAAGGACGUUGAU |  |  | 83.2 nM | 50.2 nM |  |
| GGUGCACAUGAGGAUCACCCAUGUGAGGAUAUGUGAAACGAGCUGAAUGCCAACCAAAACAGAAGGCACAAUGG |  |  | 18.3 nM | 19 nM |  |
| GUAAGCAAGCAAGGAUAUGAUAUAAAUUCGAUAUCAGAAGGUGCCUUUCCUAGUCGAAUACAUGAGGAUCACCCAUGUCAGCAA | 25.6 nM | 18 nM |  |  |  |
| GUACCUCCCAAAGGAUAUGGACCGCAGACAUGAGGAUCACCCAUGUAGGACGCACUGUUUGCGCGCCAGAAGGUUGUUAAUCGC |  |  | 98.5 nM | 73.2 nM |  |
| GUAUGGAUAUUCUCACGCUACAUGAGGAUCACCCAUGUUCUAAGAAGGCGGCGAGGUAGAGCAUCCGAGGAUAUUAGAACUCAG |  |  | 21.1 nM | 76 nM |  |
| GUCUCACAGAUAGGAUAUGGUUUUCACAUGAGGAUCACCCAUGUAAAUCCUAAAGUAAGUGGAGGCCAGAAGGAUCCGGUACAG |  |  | 32.2 nM | 35.1 nM |  |
| GUGAGACAUGAGGAUCACCCAUGUAAGGAUAUUGCCUCGACCAUAUAAACAUAUCGGACAAGAAGGUACAGGAG |  |  | 37.8 nM | 29.1 nM |  |
| GUGGGCCGGGUAGGAUAUCGACAUGAGGAUCACCCAUGUGUGAGUUGAUGAACUCACGGAUAGCCCGAGAAGGACCUCAGGGCU | 17.9 nM | 16.2 nM |  |  |  |
| GUGUACAUGAGGAUCACCCAUGUGAGAGCCACAUAGGGCCAGAAGGAUAUCUAUACUACCGCGUCAGAGAAGGUCUGUUGAUUU | 33.2 nM | 24.9 nM |  |  |  |
| UAAGAUUCUGUAGGAUAUCAAAUACAUGAGGAUCACCCAUGUAACCUGAUUUCUGAUCCUCAGUGUGAGAAGGACAAUUAAGCC |  |  | 22.1 nM | 21.2 nM |  |
| UACAUGAGGAUCACCCAUGUUAACGCUUAGAUGCAUCGACGUGAGGAUAUCGGGUUAAACCAGCACGAGAAGGCACAUCCAGAU | 34.5 nM | 20.2 nM |  |  |  |
| UACGUAUUAGGAGGAUAUGGCCCUCAUCUUUGACAUGAGGAUCACCCAUGUGGACAUUACGCCACCCAGAAGGCCUUGCUCGGA |  |  | 468 nM | 344 nM |  |
| UACGUGGAUGCGGCCGCCACUGCUCUGAGCGAGUUGCUCUAUGGACAUGAGGAUCACCCAUGUCACAGGACCGGGCACGCUUUAA |  |  |  |  | apparent Kd (MS2 coat protein [2]; designed as: ON switch for tryptophan, no ligand): 10.4 nM; apparent Kd (MS2 coat protein [2]; ligand present: tryptophan, designed as: ON switch for tryptophan): 9.67 nM |
| UACUGCAAACAGAAGGUUGGAAGUCGGUUCUCCAAAGGAUAUGUACAUGAGGAUCACCCAUGUGCGCAAAUCGCACAGAGGAGG |  |  | 14.6 nM | 36.9 nM |  |
| UAGACGCACAAACAUGAGGAUCACCCAUGUGUACAGACGCUGCAGGAUAUCCUCUGAAGUUAGUAGGAGAAGGGCAAACAACCU | 44.5 nM | 27.3 nM |  |  |  |
| UAGAGGACGGGAGGAUAUUCAGGUACAUCAGCCGAAGGCACACAUGAGGAUCACCCAUGUGGGUCGAAGAAGGCCCAGUUGACG | 5.37 nM | 4.67 nM |  |  |  |
| UAGCAAUGCGAAGGAUAUGUCGCCCUCCCAAGGACAGAAGGUCGGAACUGUUUACAUGAGGAUCACCCAUGUGGUAAUUAACAA | 21.8 nM | 15.6 nM |  |  |  |
| UAGGAACAUGAGGAUCACCCAUGUUAGGAUAUCGAGGUAUGGAUUAUCAUGCUGUAAGCGAGAAGGAACGUGUG |  |  | 30.8 nM | 29.6 nM |  |
| UAUUGAAUCCUCCCGACAUGAGGAUCACCCAUGUUACCUGCGCAGGAUAUCGUAUGUAUACCCGGCGAGAAGGGCGCUAGCGAG |  |  | 213 nM | 160 nM |  |
| UAUUUAUCUAUUGUGACAAACAUGAGGAUCACCCAUGUAUACAGAAGGCAUUACCGAAUCUCGGAUGAGGAUAUGUUAUGGAGU |  |  | 14 nM | 33.9 nM |  |
| UCAAUAUGUCGUUGACAUGAGGAUCACCCAUGUACUAACUAGCAGGAUAUCGUGAUUAACCCUACCGAGAAGGGCUGUUGUAUU | 40.7 nM | 34.9 nM |  |  |  |
